Measurements reported in ChEMBL document CHEMBL2401731, “Synthesis and pharmacological evaluation of 2-aryloxy/arylamino-5-cyanobenzenesulfonylureas as novel thromboxane A₂ receptor antagonists” (Eur J Med Chem, 2013).
Calls of active or inactive are those of the source. The rule behind the calls is not given here.

Columns and labels:
Thromboxane A2 receptor [1] = molecular target: T1, Thromboxane A2 receptor (Homo sapiens, UniProt P21731); test: Antagonist activity at human thromboxane A2 receptor alpha over-expressed in HEK293 cells assessed as inhibition of U-46619-induced intracellular calcium mobilization by fluorescence assay; format: functional, cell-based
T1 sequence (P21731 whole entry): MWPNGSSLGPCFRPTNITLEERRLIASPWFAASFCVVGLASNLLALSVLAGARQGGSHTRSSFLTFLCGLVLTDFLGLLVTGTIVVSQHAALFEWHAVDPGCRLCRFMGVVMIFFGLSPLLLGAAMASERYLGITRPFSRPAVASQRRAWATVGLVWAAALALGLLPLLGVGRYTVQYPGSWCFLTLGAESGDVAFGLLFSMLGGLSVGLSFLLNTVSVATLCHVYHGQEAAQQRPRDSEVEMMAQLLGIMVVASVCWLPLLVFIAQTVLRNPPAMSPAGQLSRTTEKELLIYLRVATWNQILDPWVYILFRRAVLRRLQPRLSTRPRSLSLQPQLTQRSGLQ
Summary of the method: (§1)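 HEK293 cells stably expressing HA-tagged TPα or TPβ, grown in DMEM/10% FBS. Trypsinized cells washed in Krebs-HEPES buffer, pH 7.4, loaded 1 h with Fluo-4/AM, rinsed, 150,000 cells/well. Compound at 10^-9 to 10^-5 M final, then stimulated with U-46619. Fluorescence read at 538 nm, calibrated to [Ca2+]i with Triton X-100/EGTA. IC50 from concentration-response curves, three independent experiments.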

Platelet = test: Antiplatelet activity against human platelets assessed as inhibition of U-46619-induced platelet aggregation at 10 uM after 1 min; format: functional, cell-based
Homo sapiens = species: Homo sapiens; test: Selectivity index, ratio of IC50 for human thromboxane A2 receptor alpha to IC50 for human thromboxane A2 receptor beta
Summary of the method: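 IC50 at TPα divided by IC50 at TPβ. Both IC50s come from U-46619-stimulated Fluo-4 calcium mobilization in HEK293 cells stably expressing each isoform. Mean ± SD of three separate experiments.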

Thromboxane A2 receptor [2] = molecular target: T1, Thromboxane A2 receptor; test: Antagonist activity at human thromboxane A2 receptor beta over-expressed in HEK293 cells assessed as inhibition of U-46619-induced intracellular calcium mobilization mobilization by fluorescence assay; format: functional, cell-based; summary of the method: as §1
[3] = Antiplatelet activity against human platelets assessed as inhibition of U-46619-induced platelet aggregation at 1 uM after 1 min; format: functional, cell-based
Summary of the method: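 Human platelet-rich plasma is taken from donors free of medication for at least 14 days, obtained at 100×g for 10 min, and adjusted to […] with platelet-poor plasma. Platelets incubated with test sample or 0.1% DMSO at 37 °C for 1 min, then U-46619 added to trigger aggregation. Aggregation measured by light transmission. Means ± SD, n ≥ 2.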

SMILES | IC50 (Thromboxane A2 receptor [1]) [µM] | Ratio IC50 (Homo sapiens) | IC50 (Thromboxane A2 receptor [2]) [µM] | IC50 [3] [µM] | inhibition (Platelet)
Cc1ccc(Nc2ccc(C#N)cc2S(=O)(=O)NC(=O)NC(C)C)cc1 | 4.11 | 0.9 | 4.22 |  | Active
Cc1ccccc1Nc1ccc(C#N)cc1S(=O)(=O)NC(=O)NC(C)(C)C | 2.75 |  | 4.78 | 0.971 | Active
CC(C)(C)NC(=O)NS(=O)(=O)c1cc(C#N)ccc1Nc1ccc(F)cc1 | 4.64 | 0.95 | 4.91 |  | 
Cc1ccc(Nc2ccc([N+](=O)[O-])cc2S(=O)(=O)NC(=O)NC(C)(C)C)cc1 | 0.7 | 1.1 | 0.62 | 0.509 | 
CCCCCNC(=O)NS(=O)(=O)c1cc(C#N)ccc1Nc1ccc(C)cc1 | 1.04 | 0.5 | 2.06 |  | Active
Cc1cccc(Oc2ccc(C#N)cc2S(=O)(=O)NC(=O)NC(C)(C)C)c1 | 1.05 |  | 0.69 | 0.705 | Active
CCCCCNC(=O)NS(=O)(=O)c1cc(C#N)ccc1Oc1ccc(Cl)cc1 | 8.64 | 0.9 | 8.72 |  | 
Cc1ccccc1Oc1ccc(C#N)cc1S(=O)(=O)NC(=O)NC(C)(C)C | 3.69 |  | 1.47 | 0.966 | Active
CCCCCNC(=O)NS(=O)(=O)c1cc(C#N)ccc1Oc1ccc(Br)cc1 | 8.52 | 0.9 | 9.54 |  | 
CCCCCNC(=O)NS(=O)(=O)c1cc(C#N)ccc1Nc1ccccc1C | 3.19 | 0.4 | 7.85 |  | Active
CCCCCNC(=O)NS(=O)(=O)c1cc(C#N)ccc1Oc1ccc(F)cc1 | 9.43 | 0.9 | 9.53 |  | 
CCCCCNC(=O)NS(=O)(=O)c1cc(C#N)ccc1Oc1ccccc1C | 2.24 | 1.3 | 1.78 |  | Active
CCCCCNC(=O)NS(=O)(=O)c1cc(C#N)ccc1Nc1ccc(F)cc1 | 6.78 | 1.05 | 6.45 |  | 
Cc1ccc(Nc2ccc(C#N)cc2S(=O)(=O)NC(=O)NC(C)(C)C)cc1 | 0.85 |  | 1.04 | 0.504 | Active
Cc1cccc(Nc2ccc(C#N)cc2S(=O)(=O)NC(=O)NC(C)C)c1 | 9.5 | 1 | 9.11 |  | Active
CCCCCNC(=O)NS(=O)(=O)c1cc(C#N)ccc1Nc1cccc(C)c1 | 2.95 | 1.3 | 2.33 |  | Active
CC(C)NC(=O)NS(=O)(=O)c1cc(C#N)ccc1Nc1ccc(F)cc1 | 8.17 | 1.04 | 7.83 |  | 
Cc1cccc(Nc2ccc(C#N)cc2S(=O)(=O)NC(=O)NC(C)(C)C)c1 | 1.59 | 0.7 | 2.2 | 0.726 | Active
CCCCCNC(=O)NS(=O)(=O)c1cc(C#N)ccc1Oc1cccc(C)c1 | 1.33 | 2 | 0.68 |  | Active
Cc1ccccc1Nc1ccc(C#N)cc1S(=O)(=O)NC(=O)NC(C)C | 7.24 | 0.7 | 10.1 |  | Active

Second part, led by results:

IC50 (Thromboxane A2 receptor [1]) [µM] | Ratio IC50 (Homo sapiens) | IC50 (Thromboxane A2 receptor [2]) [µM] | IC50 [3] [µM] | SMILES | inhibition (Platelet)
0.75 |  | 0.68 | 0.649 | Cc1ccc(Oc2ccc(C#N)cc2S(=O)(=O)NC(=O)NC(C)(C)C)cc1 | Active
5.88 | 1.1 | 5.31 |  | CC(C)(C)NC(=O)NS(=O)(=O)c1cc(C#N)ccc1Oc1ccc(Br)cc1 | 
4.35 | 1.2 | 3.89 |  | CC(C)(C)NC(=O)NS(=O)(=O)c1cc(C#N)ccc1Oc1ccc(F)cc1 | 
9.62 | 1 | 9.3 |  | CC(C)NC(=O)NS(=O)(=O)c1cc(C#N)ccc1Oc1ccc(F)cc1 | 
3.05 | 2.3 | 1.35 |  | Cc1ccc(Oc2ccc(C#N)cc2S(=O)(=O)NC(=O)NC(C)C)cc1 | Active
9.52 | 1 | 9.49 |  | CCCCCNC(=O)NS(=O)(=O)c1cc(C#N)ccc1Oc1ccc(I)cc1 | 
5.64 | 1.1 | 5.27 |  | CC(C)(C)NC(=O)NS(=O)(=O)c1cc(C#N)ccc1Oc1ccc(Cl)cc1 | 
2.38 | 1.4 | 1.69 |  | Cc1cccc(Oc2ccc(C#N)cc2S(=O)(=O)NC(=O)NC(C)C)c1 | Active
5.52 | 0.9 | 5.54 |  | CC(C)(C)NC(=O)NS(=O)(=O)c1cc(C#N)ccc1Oc1ccc(I)cc1 | 
0.9 | 1.4 | 0.63 |  | CCCCCNC(=O)NS(=O)(=O)c1cc(C#N)ccc1Oc1ccc(C)cc1 | Active
9.46 | 1.1 | 8.49 |  | CC(C)NC(=O)NS(=O)(=O)c1cc(C#N)ccc1Oc1ccc(Cl)cc1 | 
9.47 | 1 | 9.13 |  | CC(C)NC(=O)NS(=O)(=O)c1cc(C#N)ccc1Oc1ccc(Br)cc1 | 
8.68 | 1.4 | 6.13 |  | Cc1ccccc1Oc1ccc(C#N)cc1S(=O)(=O)NC(=O)NC(C)C | Active
9.52 | 1 | 9.49 |  | CC(C)NC(=O)NS(=O)(=O)c1cc(C#N)ccc1Oc1ccc(I)cc1 | 
